PAX8 inh HTS: inhibitors of PAX8-driven TPO luciferase reporter, primary screen, RMG-I cells, single concentration; SteadyGlo, 24 h; inhibition, % at 12.6 µM; 360,000 compounds, 1.2% hits; AID 652154, 2013;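 active = mean replicate inhibition at least 60% with every replicate also reaching 60%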;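 note: luciferase light reporting Pax8 driven TPO promoter activity; plate controls were median of neutral control wells for no effect and mitoxantrone controls for full effect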
HIV Env fusion: inhibitors of HIV-1 Env-driven cell-cell fusion, primary screen, HeLa-JRFL effector, CEM21 target cells, luciferase. inhibition, % at 12.3 µM. 360,000 compounds, 1.1% hits. AID 651610, 2012;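 active = mean replicate inhibition score of at least 50 and every replicate individually at or above 50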;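 note: 0% = plate neutral controls and 100% = maraviroc near 300 nM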
PfHsp90 yeast 2: growth inhibition of PfHsp90-expressing yeast, primary screen, antimalarial PfHsp90 inhibitor project, S. cerevisiae, BacTiter-Glo luminescence, single point, set 2. BacTiter-Glo ATP, 48 h; yeast lacking PDR1 and PDR3 efflux regulators. inhibition, % at 9.4 µM. 310,000 compounds, 0.32% hits. AID 504621, 2011;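 active = every replicate shows inhibition above about 80%, whatever the replicate mean, limit read from the data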;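 note: 0% = DMSO neutral controls and 100% = 20 µM radicicol positive controls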
Arrestin-AP2 inh: inhibitors of beta-arrestin/AP2 binding, primary screen, biochemical, GPCR trafficking, flow cytometry | 340,000 compounds, 0.31% hits | FITC-arrestin peptide / GST-AP2 beads; AP2 beta2 appendage carries R879A mutation | beta-arrestin 1 C-terminal peptide binding to AP2 beta2-adaptin appendage (human) | inhibition, % at 10 µM;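 active = inhibition above a set limit, near 3 SD of compounds lacking own fluorescence, cut at about 54% in these data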;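 note: plate controls were DMSO wells for no effect and 5 µM unlabelled arrestin peptide for full effect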
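Assay system: GST-AP2 R879A bound to glutathione beads, E. coli-expressed; Medium: PBS with 0.05% Tween 20 and 0.1% BSA; Also added: fluorescein-tagged arrestin peptide at 50 nM final; Timing: 12 min plus 1 h, RT; Measured by: flow cytometry, FL1 (488/535 nm); Evaluation: percent drop in bead-associated FITC signal.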
Rtt109 HAT inh: inhibitors of C. albicans Rtt109/Vps75 HAT, primary screen, biochemical, ThioGlo CoA-SH fluorescence, plate reader | purified Rtt109/Vps75, 4 h | inhibition, % at 34.9 µM | 330,000 compounds, 0.16% hits;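 active = inhibition of at least 50% in every replicate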
Target sequence (Q5AAJ8 whole entry, looked up): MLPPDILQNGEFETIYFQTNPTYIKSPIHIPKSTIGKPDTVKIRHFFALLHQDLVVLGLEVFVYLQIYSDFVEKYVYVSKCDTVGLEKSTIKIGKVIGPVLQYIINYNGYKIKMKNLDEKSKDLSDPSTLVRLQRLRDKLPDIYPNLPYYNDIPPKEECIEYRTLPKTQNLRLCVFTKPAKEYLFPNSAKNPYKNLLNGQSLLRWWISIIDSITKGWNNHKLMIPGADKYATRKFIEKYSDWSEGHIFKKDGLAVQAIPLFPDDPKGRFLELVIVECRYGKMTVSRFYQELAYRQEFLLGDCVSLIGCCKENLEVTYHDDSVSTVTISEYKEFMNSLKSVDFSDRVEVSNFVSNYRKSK
Glyco luc inh: increase of ERlucT glycosylation luciferase signal, primary screen, N-linked glycosylation inhibitor project, D54 ERlucT cells, luminescence, set 2. 360,000 compounds, 0.23% hits. D54 ERlucT glycosylation luciferase reporter, 24 h; percent of 100 nM tunicamycin response. AID 588692, 2011. reporter increase, % at 12.5 µM;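 active = mean luciferase reporter signal, scaled so untreated is 0 and the glycosylation-blocking control 100, at or above a set limit in every replicate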;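 note: luciferase carries N-glycosylation sites so blocking glycosylation raises the light; 0% = median of neutral control wells and 100% = median of 100 nM tunicamycin wells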
* hit, by the source's call; ? = inconclusive; / = not tested or not shown; [ ] = dose if it differs, or a comment. This is a sample that favours compounds with a hit; in the whole collection about 2.3% have one here.

SMILES | PAX8 inh HTS | HIV Env fusion | PfHsp90 yeast 2 | Arrestin-AP2 inh | Rtt109 HAT inh | Glyco luc inh
CN(CC(=O)Nc1ccc(OC(F)(F)F)cc1)C(=O)Cc1cccs1 | -6 | 62* | -7 | 6 | 4 | 3
COc1ccc(S(=O)(=O)N[C@@H]2CC[C@H](CCn3cc(C(C)C)nn3)O[C@H]2CO)cc1 | 6 | 5[16.7 µM] | / | / | / | /
C[C@@H]1CCCCO[C@@H](CN(C)S(=O)(=O)c2ccccc2)[C@H](C)CN([C@@H](C)CO)C(=O)c2cc(N(C)C)ccc2O1 | 34 | 5[16.7 µM] | / | / | / | /
CC(C)CC#Cc1ccc([C@H]2[C@H](CO)N3C(=O)CN(C(=O)Cc4cccnc4)C[C@@H]23)cc1 | -3 | / | / | / | / | /
Cc1ccc(S(=O)(=O)N2CCCC(C(=O)NCC3CCCO3)C2)cc1 (centres undefined) | -10 | -13 | -10 | -5 | -12 | 5
CCCOc1ccc2ccccc2c1/C=N/n1c(C)nnc1-n1nc(C)cc1C | / | / | 29 | -8 | -6 | 27*
C[C@@H]1CN([C@H](C)CO)C(=O)c2c(c3ccccc3n2C)-c2ccccc2CO[C@@H]1CN(C)Cc1ccc(-c2ccccc2)cc1 | 18 | / | / | / | / | /
Cc1nnc(SCc2ccc(F)cc2)s1 | / | / | 1 | -3 | -12 | -1
COc1ccc(Br)cc1CN(C)C(C)C(=O)Nc1cccc(C(C)=O)c1 (centres undefined) | 7 | 20 | 28 | 11 | 53* | -10
C[C@H](CO)N1C[C@H](C)[C@H](CN(C)CC2CCCCC2)Oc2ccc(NS(=O)(=O)c3cn(C)cn3)cc2C1=O | / | -2[16.7 µM] | / | / | / | /
C[C@@H]1CN([C@@H](C)CO)C(=O)c2cc(NC(=O)Nc3ccc(C(F)(F)F)cc3)ccc2O[C@@H](C)CCCCO[C@@H]1CN(C)CC1CCCCC1 | 108* | 1[16.7 µM] | / | / | / | /
CN(CC(=O)Nc1ccc(Cl)cc1)C(=O)c1cccc(S(=O)(=O)NCc2ccccc2)c1 | 19 | ? | 3 | -3 | 60* | 1
CCCC(=O)NC(c1ccc2c(c1)OCO2)c1cc(Cl)c2cccnc2c1O (centres undefined) | / | / | 99* | 8 | 7 | -12
O=C1NC[C@H](Cc2ccccc2)N(C[C@H]2CCCN2C[C@H](Cc2ccccc2)N2C[C@H](Cc3ccc(O)cc3)N(CCc3ccccc3)C(=O)C2=O)C1=O | 0 | -2 | 13 | 11 | -4 | 37*
Cc1cc(C)c(NC(=O)CS)c(Cl)c1 | 4 | -1 | -4 | 26 | 10 | 5
O=C(C[C@@H]1CC[C@@H]2[C@H](COC[C@H](O)CN2S(=O)(=O)c2cccc(Cl)c2)O1)N1CCOCC1 | 13 | / | / | / | / | /
COc1ccccc1C#Cc1ccc2c(c1)O[C@@H](CN(C)Cc1cccnc1)[C@@H](C)CN([C@@H](C)CO)S2(=O)=O | 24 | / | / | / | / | /
CO[C@H]1CN(C)C(=O)c2cc(NC(=O)c3cc(C)on3)ccc2OC[C@@H](C)NC[C@@H]1C | -13 | -128[16.7 µM] | / | / | / | /
CC1=NN(C(=O)c2ccccc2)C(O)(c2ccc(Br)cc2)C1 (centres undefined) | -6 | 80* | -5 | 14 | 1 | -2
C[C@@H]1CCCCO[C@@H](CN(C)CC2CCCCC2)[C@H](C)CN([C@H](C)CO)C(=O)c2cc(NS(=O)(=O)c3ccccc3)ccc2O1 | 23 | -13[16.7 µM] | / | / | / | /
CC(C(=O)c1ccc(-c2ccccc2)cc1)[n+]1ccccc1 (centres undefined) | 50 | 46* | -1 | 10 | / | 1
CCn1c2ccccc2c2cc(NC(=O)CSc3nnc(-c4cccc(OC)c4)n3N)ccc21 | / | 135* | -19 | 2 | 1 | 4
C[C@@H]1CCCCO[C@@H](CN(C)C(=O)Nc2ccc(F)cc2)[C@@H](C)CN([C@H](C)CO)C(=O)c2cc(NC(=O)Nc3ccc(F)cc3)ccc2O1 | -12 | 17[16.7 µM] | / | / | / | /
